Here are results for two molecules from ChEMBL document CHEMBL1157749, “Novel N2-substituted pyrazolo[3,4-d]pyrimidine adenosine A3 receptor antagonists: inhibition of A3-mediated human glioblastoma cell proliferation” (J Med Chem, 2010).

A word on the Ki: it is the equilibrium dissociation constant of an inhibitor or competing ligand from its target. A higher Ki goes with a looser hold on the target.

Assay [1] concerns the target T1, Adenosine receptor A1 (Homo sapiens, UniProt P30542).
T1 sequence (P30542 whole entry): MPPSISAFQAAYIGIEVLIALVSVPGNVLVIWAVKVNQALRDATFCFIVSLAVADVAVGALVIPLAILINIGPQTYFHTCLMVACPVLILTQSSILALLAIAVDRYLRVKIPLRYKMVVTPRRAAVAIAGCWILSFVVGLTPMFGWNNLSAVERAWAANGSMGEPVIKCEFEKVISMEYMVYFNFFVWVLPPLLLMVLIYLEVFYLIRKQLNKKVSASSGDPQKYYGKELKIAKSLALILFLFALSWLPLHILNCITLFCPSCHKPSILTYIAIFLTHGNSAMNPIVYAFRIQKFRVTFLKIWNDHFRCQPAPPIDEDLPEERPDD
Briefly: Displacement of [3H]DPCPX from human adenosine A1 receptor expressed in CHO cells. It counts as cell-based. A general note: Loss of bound radioactivity is the signal in a displacement assay; it reports binding, not function.

The target of assay [2] is T2, Adenosine receptor A3 (Homo sapiens) (UniProt P0DMS8).
T2 sequence (whole entry): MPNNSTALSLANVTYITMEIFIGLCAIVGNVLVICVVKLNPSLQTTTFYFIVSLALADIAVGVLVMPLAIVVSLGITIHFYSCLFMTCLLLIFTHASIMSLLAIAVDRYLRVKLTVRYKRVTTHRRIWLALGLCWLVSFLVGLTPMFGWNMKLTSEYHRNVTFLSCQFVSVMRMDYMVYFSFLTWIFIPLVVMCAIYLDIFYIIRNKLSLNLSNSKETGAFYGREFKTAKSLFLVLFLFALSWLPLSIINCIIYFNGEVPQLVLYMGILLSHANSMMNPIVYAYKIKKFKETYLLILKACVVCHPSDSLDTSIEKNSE
Kind of assay: Induction of adenosine A3 receptor-mediated ERK1/2 phosphorylation in human U87MG cells at 100 nM by ELISA. It is filed as cell-based. The settings on record: U-87MG ATCC, TDE = time-dependent effect. Put shortly:
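Time course in U87MG cells given 100 nM Cl-IB-MECA for 5–120 min. Phospho-ERK1/2 is read by colorimetric cell-based ELISA after fixation, with crystal violet cell-number correction. Results are % of control cells, mean ± SEM, Student t test.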
(In general: An ELISA detects its analyte on a solid surface through an enzyme-linked reagent.)

The target of assay [3] is T1, Adenosine receptor A1. Briefly: Inhibition of human adenosine A1 receptor. Put shortly: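 Displacement binding using membranes (30 μg protein) from CHO cells stably expressing human A1 receptor. […] Six compound concentrations were tested, in DMSO ≤2% final. Nonspecific binding was defined with 50 μM RPIA. IC50 was converted to Ki by Cheng-Prusoff; at least three determinations.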

In the case of `CNC(=O)OC[C@H]1O[C@@H](n2cnc3c(NCc4cccc(I)c4)nc(Cl)nc32)[C@H](O)[C@@H]1O`, affinity on Adenosine receptor A1 [1] was put at a Ki of 120 nM. Besides, the Activity entry in assay [2] is “tde”.

On Adenosine receptor A1 [3], `Cc1cn2c(NC(=O)c3ccccc3)nc(-c3ccccc3)nc2n1` showed a Ki of 350 nM.
